According to paper PMC3447998 (Biochemistry, 2012):
“Also recorded” adds a separate entry of the source. Where a SMILES comes first, the peptide text is derived from it. Where no end group is shown, it is not given here. The star is where a group is joined. X2 = C[N+](C)(C)[C@@H](CO)C(=O)*; X1 = C[N+]1(C)CCC[C@H]1C(=O)*

Tests used:
recombinant human NRMT = molecular target: T1, recombinant human NRMT (Homo sapiens, UniProt Q9BV86); test: Isothermal titration calorimetry; format: binding; conditions: 25°C, pH 8.0; for binding to recombinant human NRMT (in words): 10 residue RCC1 N-terminal peptides
T1 sequence (Q9BV86 1-223): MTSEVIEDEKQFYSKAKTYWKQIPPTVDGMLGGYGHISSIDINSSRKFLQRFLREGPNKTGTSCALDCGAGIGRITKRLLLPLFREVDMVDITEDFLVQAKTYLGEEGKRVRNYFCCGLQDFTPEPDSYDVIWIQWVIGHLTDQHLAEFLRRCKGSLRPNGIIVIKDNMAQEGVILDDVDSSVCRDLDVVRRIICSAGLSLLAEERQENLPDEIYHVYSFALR
Procedure, shortened: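 Recombinant NRMT was dialyzed overnight at 4°C against 50 mM Tris, 50 mM potassium acetate, pH 8.0. Ten-residue RCC1 N-terminal peptides, unmodified or N-methylated, were dissolved in the same buffer. At 25°C, 100 µM enzyme was titrated with 800–1000 µM peptide, and binding curves were fitted.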

[1] = test system: recombinant NRMT (SPK-RCC1 substrate); test: In vitro product inhibition assay, SPK-RCC1 substrate; format: biochemical; conditions: increasing concentrations of product peptide; n=2
Procedure, shortened: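 Recombinant NRMT methylated RCC1 protein substrates bearing SPK or PPK N-termini in vitro. Increasing concentrations of N-trimethylated SPK or N-dimethylated PPK RCC1 product peptides were present. The read-out was N-terminal methylation of the substrate protein, normalized to the lowest product-peptide condition.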

N-terminus of protein = conditions: yeast and mammals; ref [24],[25]; cited from earlier work
[2] = test system: endogenous NRMT (293LT cells); test: Co-precipitation of endogenous NRMT with FLAG-tagged substrate proteins; format: binding; conditions: C-terminally FLAG-tagged protein expressed in 293LT cells
Procedure, shortened: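 C-terminally FLAG-tagged RCC1 or VRK2 expressed in 293LT cells, immunoprecipitated with anti-FLAG, and run on 10% polyacrylamide gel with Coomassie staining. On-bead material washed 3× with 100 mM ammonium bicarbonate (pH 8.0), then reduced, carbamidomethylated and digested with endoproteinase Glu-C (enzyme:protein 1:20). Peptides acidified to pH 3.5 and analysed by nano-LC-MS on C18 capillary columns.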

With `CC[C@H](C)[C@H](NC(=O)[C@H](CCCNC(=N)N)NC(=O)[C@H](CCCCN)NC(=O)[C@@H]1CCCN1C(=O)[C@@H]1CCC[N+]1(C)C)C(=O)N[C@@H](C)C(=O)N[C@@H](CCCCN)C(=O)N[C@@H](CCCNC(=N)N)C(=O)N[C@@H](CCCNC(=N)N)C(=O)N[C@@H](CO)C(=O)O` [me2PPKRIAKRRS] (X1-PKRIAKRRS-OH; C-terminus assumed) the “binding to recombinant human NRMT (in words)” value (shortened to “binding”) (recombinant human NRMT) was “bound to recombinant human NRMT with high affinity” and the “concentration of efficient inhibition of N-terminal methylation of SPK-RCC1” value [1] was 1.3 µM.
In the case of `CC[C@H](C)[C@H](NC(=O)[C@H](CCCNC(=N)N)NC(=O)[C@H](CCCCN)NC(=O)[C@@H]1CCCN1C(=O)[C@H](CO)[N+](C)(C)C)C(=O)N[C@@H](C)C(=O)N[C@@H](CCCCN)C(=O)N[C@@H](CCCNC(=N)N)C(=O)N[C@@H](CCCNC(=N)N)C(=O)N[C@@H](CO)C(=O)O` [me3SPKRIAKRRS] (X2-PKRIAKRRS-OH; C-terminus assumed), the “binding” value (recombinant human NRMT) is reported as “bound to recombinant human NRMT with high affinity” and the “concentration of efficient inhibition of N-terminal methylation of SPK-RCC1” value [1] is reported as 1.3 µM.
For PPKRIAKRRS [PPKRIAKRRS], the Kd (recombinant human NRMT; Kd, bi-phasic titration curve, second phase) was 136 nM.
For PPQRIAKRRS, the “binding” value (recombinant human NRMT) was “very low affinity binding (in mM range, data not shown)”.
For PWP1: protein with MNR-N-terminus, the “N-terminal acetylation reported (in words)” value (N-terminus of protein) is listed as “reported to be N-terminally acetylated”.
In the case of SPQRIAKRRS, the “binding” value (recombinant human NRMT) is reported as “very low affinity binding (in mM range, data not shown)”.
In the case of “VRK2-FLAG: FLAG-tagged VRK2, possesses a P-P-K motif”, the “capture / co-precipitation of endogenous NRMT (in words)” value [2] is reported as “efficiently captured endogenous NRMT” and the “capture / co-precipitation of endogenous NRMT (in words)” value ([2]; listed as VRK2) is reported as “captured more NRMT than the RCC1; also recorded: NRMT is co-precipitated”.
